Results of several laboratories.
Lines come from different studies, so protocols differ.
Target: Proto-oncogene tyrosine-protein kinase ROS (ROS1, Homo sapiens, UniProt P08922)

SMILES	assay	setting	endpoint	result
O=c1[nH]c2ccccc2n1C1CCN(Cc2ccc(-c3[nH]c4cc5ncnc5cc4nc3-c3ccccc3)cc2)CC1	cell-free assay	0.5 µM	remaining signal	101%
Cc1nn(C)cc1-c1nc2c(N3CCN(Cc4ccc(Cl)cc4)CC3)c(Cl)cnc2[nH]1	binding, competition with immobilised ligand	1 µM	remaining binding	100%
COc1ncccc1-c1cnn2ccc(N3CCN(C(=O)OC(C)C)CC3)nc12	binding, competition with immobilised ligand	1 µM	remaining binding	100%
N#CC1(c2ccccn2)CCN(Cc2cc(C(=O)O)c(=O)n3ccccc23)CC1	cell-free assay, competition with immobilised ligand	1 µM	remaining binding	90%
Nc1ncc(-c2nc(N3CCOCC3)nc(N3CCOCC3)n2)c(C(F)F)n1	binding, competition with immobilised ligand	10 µM	remaining binding	54%
Cn1cc(-c2cc(F)cc(N3CCn4c(cc5c4CCCC5)C3=O)c2CO)cc(Nc2ccc(N3CCN(C4COC4)CC3)cn2)c1=O	enzyme activity, inhibitor	0.1 µM	inhibition	10%
C#Cc1n[nH]c2c(-c3cn([C@@H](C)c4ccccn4)c(=O)[nH]c3=O)cc(F)cc12	enzyme activity, inhibitor	0.1 µM	inhibition	5.1%
Cn1cncc1[C@](O)(COc1ccc(C#N)cc1-c1ccc(OC(F)(F)F)cc1)c1ccc(C#N)cc1	cell-free assay, competition with immobilised ligand	1 µM	remaining binding	89%
